From ChEMBL document CHEMBL1145024, “Unique structure-activity relationship for 4-isoxazolyl-1,4-dihydropyridines” (J Med Chem, 2003)

Assays:
[1] = Inhibition of L-type calcium channel subunits alpha1C, beta1b, and alpha2-delta subunits expressed in Human embryonic kidney tsa-201 cells; assay type: cell-based
Procedure, shortened: (§1)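 Whole-cell patch clamp on GFP-positive tsa-201 cells transiently co-transfected (calcium phosphate) with α1C, β1b, α2-δ and GFP, then held at 28 °C for 2–4 days. Bath contained 5 mM BaCl2 as the charge carrier (pH 7.2), and pipettes held CsMS/EGTA. Currents were elicited from −80 mV to test potentials. Compound was diluted from a 10 mM DMSO stock and microperfused, and dose–response curves were fitted individually.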

[2] = Maximum inhibition of L-type calcium channel expressed in HEK tsa-201 cells from Patch Clamp analysis; assay type: functional, HEK293; procedure, shortened: as §1
[3] = species on record: Homo sapiens; experiment: Percent recovery of Human embryonic kidney tsa-201 cells; assay type: functional

CCOC(=O)C1=C(C)N=C(C)/C(=C(/O)OCC)C1c1c(-c2cc(Cl)ccc2OC)noc1C (stereo not given)
IC50 [1]: 6860 nM
Max inhibition [2]: 33
Recovery [3]: 82%

CCOC(=O)C1=C(C)N=C(C)/C(=C(/O)OCC)C1c1c(C)noc1CCc1cccc2ccccc12 (stereo not given)
IC50 [1]: 470 nM
Max inhibition [2]: 76
Recovery [3]: 43%

CCOC(=O)C1=C(C)N=C(C)/C(=C(/O)OCC)C1c1c(C)noc1C (stereo not given)
IC50 [1]: 8100 nM
Max inhibition [2]: 100
Recovery [3]: 87%

CCOC(=O)C1=C(C)N=C(C)/C(=C(/O)OCC)C1c1c(C)noc1CCc1ccc2ccccc2c1 (stereo not given)
IC50 [1]: 1180 nM
Max inhibition [2]: 100
Recovery [3]: 41%

COC(=O)C1=C(C)N=C(C)/C(=C(/O)OC)C1c1c(-c2ccc(Br)cc2)noc1C (stereo not given)
IC50 [1]: 580 nM
Max inhibition [2]: 88
Recovery [3]: 60%

CCOC(=O)C1=C(C)N=C(C)/C(=C(/O)OCC)C1c1c(-c2ccccc2Cl)noc1C (stereo not given)
IC50 [1]: 9680 nM
Max inhibition [2]: 70
Recovery [3]: 65%

CCOC(=O)C1=C(C)N=C(C)/C(=C(/O)OCC)C1c1c(-c2ccc(Cl)cc2)noc1C (stereo not given)
Max inhibition [2]: 100
Recovery [3]: 77%

CCOC(=O)C1=C(C)N=C(C)/C(=C(/O)OCC)C1c1c(C)noc1CCc1cccc(OC)c1 (stereo not given)
IC50 [1]: 1590 nM
Max inhibition [2]: 100
Recovery [3]: 49%

CCOC(=O)C1=C(C)N=C(C)/C(=C(/O)OCC)C1c1c(C)noc1CCc1ccccc1 (stereo not given)
IC50 [1]: 1790 nM
Max inhibition [2]: 100
Recovery [3]: 46%

CCOC(=O)C1=C(C)N=C(C)/C(=C(/O)OCC)C1c1c(C)noc1CCc1cccc(Br)c1 (stereo not given)
IC50 [1]: 130 nM
Max inhibition [2]: 100
Recovery [3]: 48%

COC(=O)C1=C(C)N=C(C)/C(=C(/O)OC)C1c1c(-c2ccc(F)cc2)noc1C (stereo not given)
IC50 [1]: 2710 nM
Max inhibition [2]: 93
Recovery [3]: 66%

COC(=O)C1=C(C)N=C(C)/C(=C(/O)OC)C1c1c(-c2ccc(Cl)cc2)noc1C (stereo not given)
IC50 [1]: 1740 nM
Max inhibition [2]: 85
Recovery [3]: 64%

CCOC(=O)C1=C(C)N=C(C)/C(=C(/O)OCC)C1c1c(-c2cccc(Cl)c2)noc1C (stereo not given)
IC50 [1]: 1980 nM
Max inhibition [2]: 100
Recovery [3]: 65%

CCOC(=O)C1=C(C)N=C(C)/C(=C(/O)OCC)C1c1c(-c2ccccc2OC)noc1C (stereo not given)
Max inhibition [2]: 55
Recovery [3]: 69%
